One test concerns HL-60. The experiment in a line: Cytotoxicity against human HL60 cells by MTT assay. In kind it is functional, cell-based. The method in brief: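 HL-60 human promyelocytic leukemia cells grown in RPMI 1640 with 10% FBS, penicillin and streptomycin at 37 °C under 5% CO2. Cells plated at 3 × 10^5 per well with a range of alkaloid concentrations. Compounds supplied as 10 mM PBS stocks and diluted into growth medium just before use. Survival read out by MTT.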
(Tetrazolium assays rely on reduction of a dye to a coloured formazan, in cell work by metabolically active cells.)

The target in test [1] is T1, DNA topoisomerase 1 (Homo sapiens) (UniProt P11387).
T1 sequence (whole entry): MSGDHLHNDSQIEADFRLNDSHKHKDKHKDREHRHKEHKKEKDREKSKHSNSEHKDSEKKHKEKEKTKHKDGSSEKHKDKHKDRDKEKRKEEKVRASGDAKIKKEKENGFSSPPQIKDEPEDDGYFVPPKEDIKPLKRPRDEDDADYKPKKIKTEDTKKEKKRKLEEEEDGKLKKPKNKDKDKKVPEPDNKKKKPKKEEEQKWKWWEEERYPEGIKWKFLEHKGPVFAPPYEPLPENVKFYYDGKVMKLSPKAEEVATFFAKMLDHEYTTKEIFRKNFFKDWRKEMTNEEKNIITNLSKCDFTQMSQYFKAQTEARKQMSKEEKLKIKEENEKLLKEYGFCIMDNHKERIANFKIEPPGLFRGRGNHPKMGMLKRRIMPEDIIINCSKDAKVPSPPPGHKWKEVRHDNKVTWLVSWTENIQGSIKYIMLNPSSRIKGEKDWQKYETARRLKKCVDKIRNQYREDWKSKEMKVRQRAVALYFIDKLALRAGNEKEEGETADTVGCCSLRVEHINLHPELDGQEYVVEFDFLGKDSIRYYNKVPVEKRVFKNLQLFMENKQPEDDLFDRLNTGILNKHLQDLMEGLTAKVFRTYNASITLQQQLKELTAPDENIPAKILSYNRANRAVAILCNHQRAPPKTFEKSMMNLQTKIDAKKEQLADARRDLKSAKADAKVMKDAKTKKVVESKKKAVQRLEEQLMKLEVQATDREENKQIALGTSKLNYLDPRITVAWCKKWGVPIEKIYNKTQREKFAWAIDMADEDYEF
The experiment in a line: (§1) Inhibition of human recombinant DNA topoisomerase1. The method in brief:
(§2)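 Recombinant human topo I (2 units) relaxing pBR322 DNA (0.25 µg). Buffer: 10 mM Tris-HCl pH 7.9, 1 mM EDTA, 150 mM NaCl, 0.1% BSA, 0.1 mM spermidine, 5% glycerol. Inhibitor added in 10% DMSO; 30 min at 37 °C. Sarkosyl stop, 1% agarose/TAE gel, EtBr stain, relaxed DNA seen under UV.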

The next test is filed under the species Homo sapiens. The test can be described thus: (§3) Inhibition of human recombinant DNA topoisomerase-2. The method in brief: (§4)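 Recombinant human topo II (2 units) relaxing supercoiled pUC19 DNA (0.25 µg). Inhibitor added in 10% DMSO; 30 min at 37 °C. Stopped with sarkosyl loading buffer, run on 1% agarose in TAE, EtBr stain, conversion to relaxed form scored under UV.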

The nature of test [2]: as §3. The method in brief:
as §4

The target in another test is T2, DNA topoisomerase 1 (Homo sapiens, UniProt P11387).
T2 sequence (P11387 whole entry): T1 sequence (whole entry)
The test is described as §1. In short, it runs like this: as §2

Structures are written as SMILES. Activity calls are given as the source filed them. The rule behind the calls is not given here.

As usually defined, the IC50 is the concentration needed to halve the response being measured.

Consider `COC(=O)[C@H]1[C@H]2C[C@@H]3c4[nH]c5cc(OC)ccc5c4CCN3C[C@H]2C[C@@H](OC(=O)/C=C/c2cc(OC)c(OC)c(OC)c2)[C@@H]1OC`, for which the result (with HL-60; in test [1]; in the test listed under Homo sapiens) was inactive.

As for `COC(=O)[C@H]1[C@H]2C[C@@H]3c4[nH]c5ccccc5c4CCN3C[C@H]2CC(O)[C@@H]1O` (stereo partly specified), the outcome (in the test on HL-60; in test [1]; in the test filed under Homo sapiens) was inactive.

For the compound `COC(=O)[C@H]1[C@H]2C[C@@H]3c4[nH]c5ccccc5c4CCN3C[C@H]2CC[C@@H]1O`, the result (in the test on HL-60; in test [1]; in the test listed under Homo sapiens) was inactive.

`CC[C@@]1(O)C(=O)OCc2c1cc1n(c2=O)Cc2cc3ccccc3nc2-1` [CAMPTOTHECIN]: the IC50 in the test on HL-60 is 130 µM; in test [2], above 1000 µM.

Consider `COc1cc([C@@H]2c3cc4c(cc3[C@@H](O[C@@H]3O[C@@H]5CO[C@@H](C)O[C@H]5[C@H](O)[C@H]3O)[C@H]3COC(=O)[C@H]23)OCO4)cc(OC)c1O` [ETOPOSIDE], for which the IC50 in the test on HL-60 was 150 µM; at DNA topoisomerase 1, above 1000 µM; in test [2], 40 µM.

As to `O=C(O)[C@H]1[C@H]2C[C@@H]3c4[nH]c5ccccc5c4CCN3C[C@H]2CC[C@@H]1O` [ISORAUHIMBINIC ACID], the IC50 amounted to 125 µM in the test on HL-60, 40 µM at DNA topoisomerase 1 and 175 µM in test [2].

For the compound `COC(=O)[C@H]1[C@H]2C[C@@H]3c4[nH]c5cc(OC)ccc5c4CCN3C[C@H]2C[C@@H](OC(=O)c2cc(OC)c(OC)c(OC)c2)[C@@H]1OC` [RESERPINE], the figures for the IC50 (in the test on HL-60; at DNA topoisomerase 1; in test [2]) were 67 µM, 160 µM and 20 µM, respectively.

On to `COC(=O)[C@@H]1[C@H]2C[C@H]3c4[nH]c5ccccc5c4CCN3C[C@@H]2CC[C@@H]1O` [YOHIMBINE], for which the outcome (with HL-60; in test [1]; in the test listed under Homo sapiens) was inactive. The IC50 in the test with HL-60 came to 84 µM; on DNA topoisomerase 1, 30 µM; in test [2], 125 µM.
